S1P4 antagonist: S1P4 receptor antagonists, primary screen, cell-based | Sphingosine 1-phosphate receptor 4 (Homo sapiens), O95977 | hit rate 0.26% among 220,000 | S1P4-expressing cells, antagonist mode, reporter read-out | inhibition, % at 4.98 µM; in the data active = inhibition above about 29%;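 also: 0% = wells stimulated with agonist and 100% = vehicle wells without agonist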
Target sequence (O95977 whole entry, looked up): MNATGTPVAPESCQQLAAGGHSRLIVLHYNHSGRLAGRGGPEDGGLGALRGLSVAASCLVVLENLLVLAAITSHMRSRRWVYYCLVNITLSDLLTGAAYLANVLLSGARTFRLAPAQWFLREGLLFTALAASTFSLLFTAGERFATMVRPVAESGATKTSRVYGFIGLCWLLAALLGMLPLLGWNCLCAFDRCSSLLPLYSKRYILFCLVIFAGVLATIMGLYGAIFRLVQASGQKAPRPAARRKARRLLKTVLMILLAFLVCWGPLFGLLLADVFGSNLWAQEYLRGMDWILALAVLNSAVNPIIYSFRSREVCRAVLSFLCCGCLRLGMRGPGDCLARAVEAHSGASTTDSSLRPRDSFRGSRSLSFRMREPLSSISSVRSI
NPY2 pot ag: NPY-Y2 potentiators or agonists, primary screen, cell-based. cells expressing NPY-Y2, potentiator/agonist read-out. activation, % at 3.6 µM. hit rate 0.45% among 220,000. AID 1359, 2008; in the data active = activation above about 27%;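 also: cells stimulated with NPY near EC25 plus isoproterenol at EC100; 0% = vehicle plus submaximal agonist and 100% = vehicle plus saturating agonist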
NPY-Y1 antag: NPY-Y1 receptor antagonists, primary screen, cell-based. inhibition, % at 3.6 µM. Neuropeptide Y receptor type 1 (Homo sapiens), P25929. hit rate 1% among 200,000. HEK293-CNG Y1 cells, membrane potential fluorescence; NPY at EC95, then isoproterenol;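 active = inhibition above the campaign mean inhibition of all tested compounds plus 3 SD, cut at about 20% in these data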;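 also: 0% = DMSO wells given NPY plus isoproterenol and 100% = isoproterenol alone without NPY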
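Material: HEK293 cells co-expressing NPY Y1 receptor and cyclic-nucleotide gated channel. Timing: compound incubation 1 h at room temperature, readout 45 min post-stimulation. Signal: fluorescence, membrane potential probe.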
NPY-Y1 PAM-ag: NPY-Y1 receptor potentiators or agonists, primary screen, cell-based; Neuropeptide Y receptor type 1 (Homo sapiens), P25929; NPY-Y1 expressing cells, potentiator/agonist activation; activation, % at 3.6 µM; hit rate 0.37% among 220,000; in the data active = activation above about 33%, passing the limit was not always enough;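 also: cells stimulated with NPY at EC10 then isoproterenol at EC100; 0% = low agonist plus stimulus and 100% = saturating agonist plus stimulus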
S1P4 agonist: S1P4 receptor agonists, primary screen, cell-based | Sphingosine 1-phosphate receptor 4 (Homo sapiens), O95977 | S1P4-expressing cell line, agonist reporter assay | activation, % at 4.98 µM | hit rate 0.35% among 220,000 | AID 1509, 2009; in the data active = activation above about 11%;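 also: 0% = DMSO vehicle and 100% = reference agonist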
NPY Y2 blocker: NPY-Y2 receptor antagonists, primary screen, cell-based | inhibition, % at 2.7 µM | AID 793, 2007 | hit rate 0.99% among 140,000 | NPY-Y2 expressing cells, antagonist mode; in the data active = inhibition above about 17%;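 also: 0% = vehicle with agonist challenge and 100% = reference antagonist with challenge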
An asterisk follows results filed as active; nt = no result given. Rows were chosen to be rich in hits. Some 2.4% of all compounds tested hit in one or more screens of this group.

SMILES | S1P4 antagonist | NPY2 pot ag | NPY-Y1 antag | NPY-Y1 PAM-ag | S1P4 agonist | NPY Y2 blocker
CC(C)CC(c1nnnn1C1CCCCC1)N1CCN(c2ncccn2)CC1 (configuration not stated) | 0.1 | 4.6 | 5.0 | -16.0 | -0.2 | 2.0
COC(=O)C/C=C/[C@@H](C)[C@@H](/C=N/OC[C@H]1O[C@H](c2ccccc2)C=C[C@@H]1Oc1ccc(OC)cc1)OC | 9.2 | 2.1 | 25.4* | -39.4 | 0.9 | 19.0*
Cc1ccccc1/C=N/Nc1nc2ccccc2[nH]1 | 15.0 | -22.8 | 12.1 | -34.1 | -0.2 | nt
Cc1ccc(Cn2ncc(Cl)c(Cl)c2=O)cc1 | -25.9 | -3.9 | -7.4 | 18.3 | 0.8 | 0.6
O=C(c1cnccn1)N(Cc1cccs1)C1(C(=O)NC2CCCC2)CCCCC1 | -2.0 | -15.3 | 42.4* | -27.0 | -0.8 | 25.8*
c1ccc(Nc2nc(-c3ccncc3)cs2)cc1 | 11.4 | 43.7* | -17.3 | 57.9* | 1.4 | -11.1
COc1ccc(CNc2nc3ccccc3n2CCN2CCCCC2)cc1 | -7.1 | 11.0 | 9.2 | -9.2 | -0.3 | nt
Cc1ccnc2nc(C(=O)OCC(=O)c3c[nH]c4ccccc34)nn12 | -6.4 | 5.9 | nt | -19.1 | -0.1 | nt
CCOC(=O)c1[nH]c(C)c(C(=O)OCCOc2cccc(C)c2)c1C | -11.0 | -5.3 | -1.1 | -13.6 | 0.7 | 2.2
Cc1ccc(C(C(=O)NC2CCCCC2)N(Cc2ccco2)C(=O)Cn2cnc3ccccc32)cc1 (configuration not stated) | -7.5 | -42.1 | 34.0* | -65.3 | 2.0 | 75.2*
C=CCNC(=S)NNC(=O)C(CCCC)CC(O)COCC(C)C (configuration not stated) | -2.8 | 1.8 | nt | 3.4 | -0.3 | nt
Clc1ccc(CN(Cc2ccc(Cl)cc2)c2nn[nH]n2)cc1 | 17.3 | -26.1 | 31.3* | -29.8 | -0.4 | nt
COC(=O)c1cnn(-c2ccc(Cl)cc2)c1/C=N/NC(N)=S | 8.0 | 31.2 | nt | 3.4 | 0.8 | nt
CC(NS(=O)(=O)c1cccc(Cl)c1)C(=O)Nc1ccc(-c2nc3ccccc3s2)cc1 (configuration not stated) | 11.1 | 19.9 | -10.0 | 54.6* | -4.5 | -3.3
CC1=C(C)/C(=N\OS(=O)(=O)c2ccc(C)cc2)C=CC1=O | 43.3* | 11.9 | -2.1 | 26.1 | 0.6 | 10.7
O=C1CC(=C(c2ccccc2)c2ccccc2)C(=O)N1CCCN1CCN(c2cccc(Cl)c2)CC1 | 24.6 | 62.5* | -0.9 | 75.4* | -2.1 | 1.4
O=C1CC[C@@H](CN(Cc2ccccn2)Cc2nc(-c3ccc(C(F)(F)F)cc3)no2)N1 | 1.9 | 10.8 | -4.4 | 5.0 | 0.6 | nt
CCOC(=O)c1c(NC(=O)CSc2nc3ccccc3s2)sc(C(C)=O)c1C | -17.6 | -32.3 | 39.0* | -33.2 | 1.8 | 22.3*
Cc1ccc(-n2c(Cl)c(Cl)nc(Cl)c2=O)cc1 | 75.7* | 4.2 | 1.6 | -6.3 | 1.8 | 1.2
Cc1nc2sccn2c(=O)c1CCN1CCC(=C(c2ccc(F)cc2)c2ccc(F)cc2)CC1 | -1.1 | -20.8 | 28.6* | -58.5 | 0.0 | 38.8*
COc1ccc(C(C)=O)cc1CSc1nncn1-c1ccccc1 | -16.6 | -5.7 | 4.0 | 0.6 | 0.0 | 2.6
CCCCCCCCCn1c2c(c(=N)c3c1CCC3)CCC2 | -2.5 | -35.8 | 90.4* | -132.0 | -0.2 | 37.2*
CC(C)(C)n1nnnc1C(c1ccc(C(F)(F)F)cc1)N(Cc1ccc(F)cc1)Cc1ccco1 (configuration not stated) | 0.0 | -31.3 | 32.2* | -8.3 | 2.4 | 25.6*
Cc1ccc2nc3c(cc(C(=O)NCC4CCCO4)c(=N)n3CCCOC(C)C)c(=O)n2c1 (configuration not stated) | -20.8 | 6.5 | -0.9 | 4.4 | 7.0 | 0.2
COc1ccc(OCC(=O)N2CCN(c3cccc(C(F)(F)F)c3)CC2)cc1 | -4.9 | 99.8* | 2.1 | 71.8* | -0.7 | 9.9
SMILES | S1P4 antagonist | NPY2 pot ag | NPY-Y1 antag | NPY-Y1 PAM-ag | S1P4 agonist | NPY Y2 blocker
Cc1ccccc1NC(=O)CSc1nc(N)c2c3c(sc2n1)CSC(C)(C)C3 | -1.4 | -22.6 | 32.0* | -60.0 | -0.4 | 47.5*
CC(=O)NC1C(=O)N(CCc2ccccc2)c2ccc(Br)cc21 (configuration not stated) | 6.2 | -7.2 | 23.2* | -19.4 | 2.6 | 23.1*
CCn1c(/C=C/N(C)c2ccccc2)[n+](CC)c2ccc(Cl)cc21 | -0.1 | -2.8 | 26.3* | -24.9 | -0.3 | 30.6*
CCCCOc1ccc(S(=O)(=O)n2c(C)nc3ccccc32)cc1 | -7.8 | -13.7 | 8.3 | -25.8 | -0.7 | 4.7
C/C(=N/OC(=O)c1ccc(Cl)cc1Cl)c1oc(C)nc1C | 1.9 | 8.3 | nt | 14.9 | -0.2 | nt
COc1cccc(-c2nc(NCC3CCCO3)c3ccccc3n2)c1O (configuration not stated) | -14.9 | 9.1 | -2.9 | 8.1 | 1.4 | -1.0
Cc1[nH]c2c(C)cccc2c1CCNC(=O)c1ccc2c(c1[N+](=O)[O-])C(=O)c1ccccc1C2=O | -6.8 | 58.7* | -21.8 | 68.3* | -0.9 | -5.5
CN(C)CCCN(C(=O)c1sc2ccccc2c1Cl)c1nc2c(F)cccc2s1 | -5.9 | -20.5 | 20.3* | -38.6 | 1.0 | 17.7*
CC(c1cccs1)N(Cc1ccco1)C(=S)Nc1ccccc1Cl (configuration not stated) | 5.5 | 5.9 | 15.7 | -1.3 | -0.4 | nt
O=C(Nc1ccc(CN2CCCCC2)cc1)c1cccc(Br)c1 | -1.8 | 55.6* | 2.1 | 43.1* | -2.5 | 5.1
CC(C)CNC(=O)c1cccc(NC(=O)CCc2ccccc2)c1 | -16.4 | 8.4 | 6.8 | 9.6 | -0.9 | nt
COc1ccc2c(c1)-c1c(sn(-c3ccc(OC)c(OC)c3)c1=S)C(C)(C)N2 | -13.1 | 38.1* | -3.8 | 52.9* | 1.9 | -2.7
CC(C)(C)NC[C@H](O)COc1nsnc1N1CCOCC1 | -15.6 | 103.6* | -10.7 | 118.1* | 3.5 | 0.9
CC(C)(C)n1nnnc1C(c1ccc(F)cc1)N(Cc1ccc(F)cc1)Cc1ccco1 (configuration not stated) | -6.6 | -6.8 | 47.4* | -10.1 | 0.7 | 26.8*
Cn1c(N)c(C(=O)COC(=O)CCCc2c[nH]c3ccccc23)c(=O)n(C)c1=O | -11.4 | -28.9 | 29.7* | -44.5 | -1.1 | 19.7*
CC1=NN(c2ccccc2)C(=O)/C1=C/c1cn(C)c2ccccc12 | 1.1 | -4.1 | nt | -7.9 | 0.1 | nt
Cc1cccc2sc(N(CCCN(C)C)C(=O)c3sc4ccccc4c3Cl)nc12 | -11.6 | -17.1 | 7.8 | -20.4 | -0.2 | 4.8
O=[N+]([O-])c1ccccc1N/N=C/c1c[nH]c2ccccc12 | -34.9 | 85.8* | -18.2 | 105.0* | 0.8 | -13.6
CCOC(=O)C1=C(C)NC(=O)NC1c1ccc(NC(C)=O)cc1 (configuration not stated) | 4.5 | -3.0 | 4.8 | -19.7 | 4.9 | 3.1

Screening data from PubChem.
